Screens: PubChem, Broad Institute
T cruzi growth-1: T. cruzi intracellular proliferation inhibitors, primary screen, cell-based, beta-gal Tulahuen parasites, NIH3T3 host, luminescence | AID 624255, 2012 | hit rate 5.9% among 77,000 | inhibition, % at 8.34 µM | T. cruzi beta-gal in NIH3T3, GalScreen luminescence, 90 h;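 active = mean inhibition above about 93%, with at least 55% of replicates each passing it, limit read from the data, passing the limit was not always enough; inconclusive = only one of those two conditions holds; inactive = neither condition holds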
IDH1 R132H inh: inhibitors of IDH1 R132H reductase, primary screen, biochemical, plate reader, single point | Isocitrate dehydrogenase [NADP] cytoplasmic (Homo sapiens), O75874 | diaphorase/resazurin fluorescence, 60 min | inhibition, % at 10 µM | hit rate 0.18% among 70,000 | AID 624101, 2012; in the data active = inhibition above about 34%; inconclusive = no clear call, values can overlap the other calls; inactive = below about 11%
Target sequence (O75874 whole entry R132H): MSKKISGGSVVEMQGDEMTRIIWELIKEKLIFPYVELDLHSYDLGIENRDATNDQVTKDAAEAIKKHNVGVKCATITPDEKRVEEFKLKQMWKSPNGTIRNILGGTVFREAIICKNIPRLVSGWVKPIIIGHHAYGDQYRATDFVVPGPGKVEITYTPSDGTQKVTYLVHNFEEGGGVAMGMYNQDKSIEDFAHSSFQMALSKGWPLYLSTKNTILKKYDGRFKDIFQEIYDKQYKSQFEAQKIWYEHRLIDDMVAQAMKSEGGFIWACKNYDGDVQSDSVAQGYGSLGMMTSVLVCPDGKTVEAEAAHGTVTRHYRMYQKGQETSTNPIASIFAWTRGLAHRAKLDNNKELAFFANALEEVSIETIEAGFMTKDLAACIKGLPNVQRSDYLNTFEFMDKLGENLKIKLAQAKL
Pf Dd2 inh: P. falciparum Dd2 growth inhibitors, primary screen, SYBR Green fluorescence, single dose replicates; 72 h; stronger effect = lower value; activity change, % at 10 µM; hit rate 2.3% among 94,000; AID 1159554, 2015; in the data active = activity change below about -80%; inconclusive = no clear call, values can overlap the other calls
KDM4C inh: inhibitors of GASC-1 (KDM4C) histone demethylase, primary screen, biochemical, single concentration HTS. inhibition, % at 12.5 µM. Lysine-specific demethylase 4C (Homo sapiens), Q9H3R0. hit rate 0.15% among 96,000. GST-KDM4C 2-372, H3K9me3 peptide, LANCE TR-FRET;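 active = mean replicate inhibition above about 25%, with at least 55% of replicates also reaching it, limit read from the data, passing the limit was not always enough; inconclusive = only one of those two conditions met; inactive = neither condition met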
Target sequence (Q9H3R0 2-372 limits assumed): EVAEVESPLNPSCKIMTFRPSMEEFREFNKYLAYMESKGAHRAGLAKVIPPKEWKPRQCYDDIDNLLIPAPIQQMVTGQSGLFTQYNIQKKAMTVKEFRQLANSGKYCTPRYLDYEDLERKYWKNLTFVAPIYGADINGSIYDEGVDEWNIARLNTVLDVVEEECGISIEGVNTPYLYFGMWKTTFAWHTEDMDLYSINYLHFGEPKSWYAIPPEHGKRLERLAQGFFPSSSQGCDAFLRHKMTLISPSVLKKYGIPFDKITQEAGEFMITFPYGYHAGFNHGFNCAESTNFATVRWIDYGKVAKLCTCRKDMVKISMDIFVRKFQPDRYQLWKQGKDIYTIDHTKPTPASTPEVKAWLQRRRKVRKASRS
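Test system – GST-tagged GASC-1 (JMJD2C) catalytic fragment, aa 2-372 · Medium – HEPES buffer, pH 7.5, plus ascorbate · Reagent – H3K9me3 peptide with Fe(II)/2OG · Compound – one test concentration per compound · Timing – 30 min reaction, 60 min detection, RT · Technique – TR-FRET with Eu antibody and ULight streptavidin, EDTA stop · Read-out basis – inhibition from TR-FRET ratio decrease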
T cruzi growth-2: T. cruzi intracellular proliferation inhibitors, confirmation, cell-based, NIH3T3 host, beta-gal parasite, luminescence, cherry-pick. shares compounds with T cruzi growth-1. T. cruzi beta-gal in NIH3T3, GalScreen luminescence, 90 h. inhibition, % at 8.35 µM. hit rate 72% among 5,600. AID 651739, 2012;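 active = mean replicate inhibition above about 95% and at least 55% of replicates individually reaching it, limit read from the data; inconclusive = only one of the two criteria is met; inactive = neither criterion is met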
T cruzi growth-3: inhibitors of intracellular T. cruzi replication, confirmation, NIH3T3 host cells, beta-gal parasites, cherry-pick, set 2. shares compounds with T cruzi growth-1. T. cruzi beta-gal in NIH3T3, GalScreen luminescence, 90 h. inhibition, % at 2.09 µM. hit rate 21% among 5,600;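 active = mean inhibition above about 95%, with at least 55% of replicates also reaching it, limit read from the data; inconclusive = meets just one of the two conditions; inactive = meets neither condition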
NIH3T3 tox: cytotoxicity in mouse NIH/3T3 fibroblasts, confirmation, cytotoxicity control for T. cruzi proliferation inhibitor project, cell-based, cherry-pick, single point; NIH/3T3 viability, CellTiter-Glo ATP luminescence, 90 h; shares compounds with T cruzi growth-1; cytotoxicity (signal decrease), % at 8.35 µM; hit rate 14% among 5,600; AID 651742, 2012;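 active = mean signal decrease across replicates above about 35% based on untreated-well scatter, with enough replicates individually passing, limit read from the data; inconclusive = no rule stated though some were filed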
NIH3T3 tox 2: NIH/3T3 fibroblast cytotoxicity, confirmation, cytotoxicity control, cell-based, cherry-pick, single point, set 2; shares compounds with T cruzi growth-1; NIH/3T3 viability, CellTiter-Glo ATP luminescence, 90 h; inhibition, % at 24.9 µM; hit rate 56% among 5,600;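 active = mean loss of cell viability signal at or above a set limit, and enough replicates individually reaching it; inconclusive = meets only the mean limit or only the replicate share; inactive = meets neither condition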
Of the large screens only hits and unclear results are named; the others gave an inactive call (follow-up assays come after a bar, where shown); ! = not active in a repeat. Hits are enriched below; roughly 5.8% of the tested compounds scored in any of these assays.

CN1C(=O)c2cc(NS(=O)(=O)c3ccc(F)cc3)ccc2OC[C@H]2O[C@H](CC(=O)O)CC[C@H]21	T cruzi growth-1 97 (no result: IDH1 R132H inh) | T cruzi growth-2 inconclusive | T cruzi growth-3 inactive | NIH3T3 tox inactive | NIH3T3 tox 2 inactive
O=C(Nc1ccccc1)NC1CC(C(=O)O)Nc2cc(Cl)cc(Cl)c21 (configuration not stated)	none (no result: T cruzi growth-1, Pf Dd2 inh, KDM4C inh)
Cc1cccc(S(=O)(=O)N2CCCCN3[C@H](CO)[C@@H](c4ccc(C#CC(C)C)cc4)[C@@H]3C2)c1	T cruzi growth-1 118 (no result: IDH1 R132H inh) | T cruzi growth-2 101 | T cruzi growth-3 98 | NIH3T3 tox inactive | NIH3T3 tox 2 49
C[C@@H]1CCCCO[C@H](CN(C)Cc2ccccc2)[C@H](C)CN([C@H](C)CO)C(=O)c2cc(NS(=O)(=O)c3ccccc3)ccc2O1	T cruzi growth-1 101 | T cruzi growth-2 98 | T cruzi growth-3 inactive | NIH3T3 tox inactive | NIH3T3 tox 2 41
C[C@@H]1CN([C@H](C)CO)C(=O)c2c(c3ccccc3n2C)-c2ccccc2CO[C@@H]1CN(C)S(=O)(=O)c1ccc([N+](=O)[O-])cc1	none (no result: T cruzi growth-1, IDH1 R132H inh)
COc1ccc(NC(=O)Nc2cccc3c2O[C@@H](CN(C)Cc2ccc(Cl)c(Cl)c2)[C@@H](C)CN([C@H](C)CO)C3=O)cc1	T cruzi growth-1 inconclusive (no result: IDH1 R132H inh, KDM4C inh) | T cruzi growth-2 111 | T cruzi growth-3 inactive | NIH3T3 tox inactive | NIH3T3 tox 2 38
COc1ccccc1S(=O)(=O)N(C)C[C@H]1Oc2cc(Br)ccc2S(=O)(=O)N([C@H](C)CO)C[C@H]1C	none (no result: T cruzi growth-1, IDH1 R132H inh)
C[C@@H]1CN([C@@H](C)CO)C(=O)c2cc(C3=CCCCC3)cnc2O[C@@H]1CN(C)Cc1ccccc1	T cruzi growth-1 inconclusive | T cruzi growth-2 100 | T cruzi growth-3 inactive | NIH3T3 tox inactive | NIH3T3 tox 2 48
O=C(C[C@H]1CC[C@H]2[C@@H](COC[C@@H](O)CN2Cc2cccc(-c3ccncc3)c2)O1)N1CCCCC1	T cruzi growth-1 109 (no result: IDH1 R132H inh) | T cruzi growth-2 inactive | T cruzi growth-3 inactive | NIH3T3 tox inactive | NIH3T3 tox 2 inactive
CNC[C@@H]1OCCCC[C@H](C)Oc2ccc(NC(=O)c3ccncc3)cc2C(=O)N([C@@H](C)CO)C[C@H]1C	none (no result: KDM4C inh)
Cc1ccc(-c2ccc3c(c2)O[C@H](CN(C)Cc2ccncc2)[C@H](C)CN([C@@H](C)CO)S3(=O)=O)cc1	T cruzi growth-1 118.7 (no result: IDH1 R132H inh) | T cruzi growth-2 inactive | T cruzi growth-3 inactive | NIH3T3 tox inconclusive | NIH3T3 tox 2 99.0
COc1cccc(NC(=O)N(C)C[C@@H]2Oc3ncc(C#Cc4ccccc4)cc3C(=O)N([C@H](C)CO)C[C@H]2C)c1	T cruzi growth-1 121.4 (no result: KDM4C inh) | T cruzi growth-2 106.5 | T cruzi growth-3 111.3 | NIH3T3 tox inactive | NIH3T3 tox 2 27.6
CNC[C@H]1OCCCC[C@H](C)Oc2ccc(NC(=O)CCCN(C)C)cc2C(=O)N([C@H](C)CO)C[C@@H]1C	T cruzi growth-1 100.5! | T cruzi growth-2 inactive | T cruzi growth-3 inactive | NIH3T3 tox inactive | NIH3T3 tox 2 inactive
N#Cc1ccc(-c2ccc([C@@H]3[C@H](CO)N4CCCCN(S(=O)(=O)c5ccccc5)C[C@@H]34)cc2)cc1	T cruzi growth-1 inconclusive (no result: IDH1 R132H inh) | T cruzi growth-2 inactive | T cruzi growth-3 inactive | NIH3T3 tox inactive | NIH3T3 tox 2 43.9
C[C@@H]1CCCCO[C@H](CN(C)C(=O)Nc2ccc(C(F)(F)F)cc2)[C@H](C)CN([C@@H](C)CO)C(=O)c2cc(NC(=O)NC3CCCCC3)ccc2O1	T cruzi growth-1 117.4 | T cruzi growth-2 109.5 | T cruzi growth-3 inactive | NIH3T3 tox inactive | NIH3T3 tox 2 inconclusive
COc1ccc2c3c([nH]c2c1)[C@H](CO)N(C(=O)CN(C)C)CC31CN(CC2CCOCC2)C1	none (no result: T cruzi growth-1, IDH1 R132H inh)
C[C@@H]1CN([C@@H](C)CO)C(=O)Cc2cc(NS(=O)(=O)c3ccc(F)cc3)ccc2O[C@H]1CN(C)CC1CCCCC1	T cruzi growth-1 106 | T cruzi growth-2 112 | T cruzi growth-3 inactive | NIH3T3 tox inactive | NIH3T3 tox 2 103
C[C@H](CO)N1C[C@H](C)[C@@H](CN(C)Cc2ccncc2)Oc2cc(-c3ccncc3)ccc2S1(=O)=O	none (no result: IDH1 R132H inh)
N#C[C@H]1[C@H](c2ccc(C3=CCCCC3)cc2)[C@@H](CO)N1C(=O)c1cccc(F)c1	T cruzi growth-1 98.1 (no result: IDH1 R132H inh) | T cruzi growth-2 100.2 | T cruzi growth-3 inactive | NIH3T3 tox inactive | NIH3T3 tox 2 44.8
O=C(CC1(O)C(=O)N(Cc2ccc(Cl)cc2)c2ccc(Cl)cc21)c1ccc2c(c1)OCCO2 (configuration not stated)	none (no result: T cruzi growth-1, Pf Dd2 inh, KDM4C inh)
COc1ccc(CN(C)C[C@H]2OCCCC[C@H](C)Oc3ccc(NS(=O)(=O)c4ccccc4)cc3C(=O)N([C@@H](C)CO)C[C@H]2C)cc1	T cruzi growth-1 103 (no result: IDH1 R132H inh) | T cruzi growth-2 109 | T cruzi growth-3 inactive | NIH3T3 tox inactive | NIH3T3 tox 2 90
CCCNC(=O)N1[C@H](C#N)[C@@H](c2ccc(C#Cc3cccc(F)c3)cc2)[C@@H]1CO	T cruzi growth-1 100.4 (no result: IDH1 R132H inh) | T cruzi growth-2 102.0 | T cruzi growth-3 inactive | NIH3T3 tox inactive | NIH3T3 tox 2 inactive
Cc1ccc(S(=O)(=O)N(C)C[C@H]2OCCCC[C@H](C)Oc3ccc(NC(=O)Nc4ccc(C(F)(F)F)cc4)cc3C(=O)N([C@@H](C)CO)C[C@H]2C)cc1	none (no result: T cruzi growth-1, IDH1 R132H inh)
C[C@@H]1CN([C@@H](C)CO)C(=O)c2cc(NC(=O)Cc3cn(C)c4ccccc34)ccc2O[C@@H]1CN(C)Cc1ccc(Cl)c(Cl)c1	none
COc1ccc(-c2ccc([C@@H]3[C@H](C#N)N(C(=O)c4cccc(F)c4)[C@H]3CO)cc2)cc1	T cruzi growth-1 103.3 (no result: IDH1 R132H inh) | T cruzi growth-2 105.3 | T cruzi growth-3 inactive | NIH3T3 tox inactive | NIH3T3 tox 2 30.7
C[C@@H]1CCCCO[C@@H](CN(C)Cc2ccc(Cl)c(Cl)c2)[C@H](C)CN([C@@H](C)CO)C(=O)c2cc(NC(=O)Nc3ccc4c(c3)OCO4)ccc2O1	none (no result: IDH1 R132H inh)
COc1ccc(NC(=O)Nc2cccc3c2O[C@@H](CN(C)Cc2ccc(Cl)c(Cl)c2)[C@@H](C)CN([C@@H](C)CO)C3=O)cc1	T cruzi growth-1 122 | T cruzi growth-2 99 | T cruzi growth-3 inactive | NIH3T3 tox inactive | NIH3T3 tox 2 51
